Measurements reported in ChEMBL document CHEMBL4145683, “Total Synthesis and Structure-Activity Relationships Study of Odilorhabdins, a New Class of Peptides Showing Potent Antibacterial Activity” (J Med Chem, 2018).
≈ marks a conversion by molar mass, not a printed value. Non-standard residues stand in square brackets, D forms with d. Residues, ends and D or L forms follow the SMILES beside them. *: point of attachment. Dab(3S-OH) = NC[C@H](O)[C@H](N)C(=O)O; ΔZArg = N=C(N)NCC/C=C(\N)C(=O)O; aThr = C[C@H](O)[C@H](N)C(=O)O; dOrn = NCCC[C@@H](N)C(=O)O; Dab = NCC[C@H](N)C(=O)O; Abu = CC[C@H](N)C(=O)O; NH(CH2)4NH2 = NCCCCN*

How the values were obtained:
Escherichia coli [1] = assay: Inhibition of bacterial protein synthesis in cell-free Escherichia coli incubated for 1 hr and measured for every 20 mins by bacterial cell-free transcription-translation assay; assay type: functional
Outline: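 E. coli cell-free coupled transcription-translation used a GFP gene in pEXP5-CT as template, started with 1 μg plasmid in 50 μL reactions. Feed buffer was added at 30 min, with incubation at 30 °C. Fluorescence (ex 475/em 520 nm) was read every 20 min. IC50 was taken at 1 h after feed addition from a four-parameter log(inhibitor)–response fit. Duplicates.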

Escherichia coli [2] = assay: microbe, parasite or virus in culture; settings: ATCC 25922
Klebsiella pneumoniae = assay: Antimicrobial activity against Klebsiella pneumoniae ATCC 43816 by broth microdilution method; assay type: functional; settings: Klebsiella pneumoniae, ATCC 43816; read-out: MIC
Outline: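 Broth microdilution MIC per CLSI M07-A10, with inoculum prepared by direct colony suspension. Reference strains were from ATCC and NCTC.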

Compound	IC50 (Escherichia coli [1]; Escherichia coli) [µM]	MIC (Escherichia coli [2]) [µg/mL]	MIC (Klebsiella pneumoniae) [µg/mL]	IC50 (Escherichia coli [1]) [µM]
C[C@H](N)C(=O)N[C@H](C(=O)N[C@H](C(=O)NCC(=O)N[C@H](CCCN)C(=O)N1CCC[C@H]1C(=O)N[C@@H](Cc1cnc[nH]1)C(=O)N[C@@H](CCCCN)C(=O)N/C(=C\CCNC(=N)N)C(=O)N[C@@H](CCCCN)C(=O)NCCCCN)[C@@H](O)CN)[C@@H](O)CN (H-A[Dab(3S-OH)][Dab(3S-OH)]G[dOrn]PHK[ΔZArg]K-{NH(CH2)4NH2})	0.73	16 (≈ 13.3 µM)	8 (≈ 6.63 µM)	
CC(C)[C@H](NC(=O)[C@@H](NC(=O)[C@@H](N)CCCCN)[C@@H](O)CN)C(=O)NCC(=O)N[C@H](CCCN)C(=O)N1CCC[C@H]1C(=O)N[C@@H](Cc1cnc[nH]1)C(=O)N[C@@H](CCCCN)C(=O)N/C(=C\CCNC(=N)N)C(=O)N[C@@H](CCCCN)C(=O)NCCCCN (H-K[Dab(3S-OH)]VG[dOrn]PHK[ΔZArg]K-{NH(CH2)4NH2})	0.8	4 (≈ 3.21 µM)	2 (≈ 1.6 µM)	
C[C@H](NC(=O)/C(=C/CCNC(=N)N)NC(=O)[C@H](CCCCN)NC(=O)[C@H](Cc1cnc[nH]1)NC(=O)[C@@H]1CCCN1C(=O)[C@@H](CCCN)NC(=O)CNC(=O)[C@@H](NC(=O)[C@@H](NC(=O)[C@@H](N)CCCCN)[C@@H](O)CN)[C@@H](O)CN)C(=O)NCCCCN (H-K[Dab(3S-OH)][Dab(3S-OH)]G[dOrn]PHK[ΔZArg]A-{NH(CH2)4NH2})	1.04	8 (≈ 6.63 µM)	8 (≈ 6.63 µM)	
N=C(N)NCC/C=C(\NC(=O)[C@H](CCCCN)NC(=O)[C@H](Cc1cnc[nH]1)NC(=O)[C@@H]1CCCN1C(=O)[C@@H](CCCN)NC(=O)CNC(=O)[C@@H](NC(=O)[C@H](CCN)NC(=O)[C@@H](N)CCCCN)[C@@H](O)CN)C(=O)N[C@@H](CCCCN)C(=O)NCCCCN (H-K[Dab][Dab(3S-OH)]G[dOrn]PHK[ΔZArg]K-{NH(CH2)4NH2})	5.91	> 64	64 (≈ 51.3 µM)	
C[C@H](NC(=O)[C@@H](CCCN)NC(=O)CNC(=O)[C@@H](NC(=O)[C@@H](NC(=O)[C@@H](N)CCCCN)[C@@H](O)CN)[C@@H](O)CN)C(=O)N[C@@H](Cc1cnc[nH]1)C(=O)N[C@@H](CCCCN)C(=O)N/C(=C\CCNC(=N)N)C(=O)N[C@@H](CCCCN)C(=O)NCCCCN (H-K[Dab(3S-OH)][Dab(3S-OH)]G[dOrn]AHK[ΔZArg]K-{NH(CH2)4NH2})	2.41	16 (≈ 12.9 µM)	32 (≈ 25.8 µM)	
GENTAMICIN				0.31
N=C(N)NCC/C=C(\NC(=O)[C@H](CCCCN)NC(=O)[C@H](Cc1cnc[nH]1)NC(=O)[C@@H]1CCCN1C(=O)[C@@H](CCCN)NC(=O)CNC(=O)[C@H](CO)NC(=O)[C@@H](NC(=O)[C@@H](N)CCCCN)[C@@H](O)CN)C(=O)N[C@@H](CCCCN)C(=O)NCCCCN (H-K[Dab(3S-OH)]SG[dOrn]PHK[ΔZArg]K-{NH(CH2)4NH2})	0.66	4 (≈ 3.24 µM)	4 (≈ 3.24 µM)	
N=C(N)NCCC[C@@H](NC(=O)[C@H](CCCCN)NC(=O)[C@H](Cc1cnc[nH]1)NC(=O)[C@@H]1CCCN1C(=O)[C@@H](CCCN)NC(=O)CNC(=O)[C@@H](NC(=O)[C@@H](NC(=O)[C@@H](N)CCCCN)[C@@H](O)CN)[C@@H](O)CN)C(=O)N[C@@H](CCCCN)C(=O)NCCCCN (H-K[Dab(3S-OH)][Dab(3S-OH)]G[dOrn]PHK[dR]K-{NH(CH2)4NH2})	0.98	16 (≈ 12.6 µM)	16 (≈ 12.6 µM)	
C[C@H](O)[C@H](NC(=O)[C@@H](NC(=O)[C@@H](N)CCCCN)[C@@H](O)CN)C(=O)NCC(=O)N[C@H](CCCN)C(=O)N1CCC[C@H]1C(=O)N[C@@H](Cc1cnc[nH]1)C(=O)N[C@@H](CCCCN)C(=O)N/C(=C\CCNC(=N)N)C(=O)N[C@@H](CCCCN)C(=O)NCCCCN (H-K[Dab(3S-OH)][aThr]G[dOrn]PHK[ΔZArg]K-{NH(CH2)4NH2})	1	8 (≈ 6.4 µM)	8 (≈ 6.4 µM)	
C/C=C(\NC(=O)[C@H](CCCCN)NC(=O)[C@H](Cc1cnc[nH]1)NC(=O)[C@@H]1CCCN1C(=O)[C@@H](CCCN)NC(=O)CNC(=O)[C@@H](NC(=O)[C@@H](NC(=O)[C@@H](N)CCCCN)[C@@H](O)CN)[C@@H](O)CN)C(=O)N[C@@H](CCCCN)C(=O)NCCCCN	0.83	16 (≈ 13.4 µM)	8 (≈ 6.7 µM)	
N=C(N)NCC/C=C(\NC(=O)[C@H](CCCCN)NC(=O)[C@H](Cc1cnc[nH]1)NC(=O)[C@@H]1CCCN1C(=O)[C@@H](CCCN)NC(=O)CNC(=O)[C@@H](NC(=O)[C@@H](NC(=O)[C@@H](N)CCCCN)[C@@H](O)CN)[C@@H](O)CN)C(=O)N[C@@H](CCCCN)C(=O)O (H-K[Dab(3S-OH)][Dab(3S-OH)]G[dOrn]PHK[ΔZArg]K-OH)	0.36	16 (≈ 13.4 µM)	4 (≈ 3.35 µM)	
N=C(N)NCC/C=C(\NC(=O)[C@H](CCCCN)NC(=O)[C@H](Cc1cnc[nH]1)NC(=O)[C@@H]1CCCN1C(=O)[C@@H](CCCN)NC(=O)CNC(=O)[C@@H](NC(=O)[C@@H](NC(=O)[C@@H](N)CCCCN)[C@@H](O)CN)[C@@H](O)CN)C(=O)O (H-K[Dab(3S-OH)][Dab(3S-OH)]G[dOrn]PHK[ΔZArg]-OH)	0.43	16 (≈ 15 µM)	4 (≈ 3.75 µM)	
N=C(N)NCC/C=C(\NC(=O)[C@H](CCCCN)NC(=O)[C@H](Cc1cnc[nH]1)NC(=O)[C@@H]1CCCN1C(=O)[C@@H](CCCN)NC(=O)CNC(=O)CNC(=O)[C@@H](NC(=O)[C@@H](N)CCCCN)[C@@H](O)CN)C(=O)N[C@@H](CCCCN)C(=O)NCCCCN (H-K[Dab(3S-OH)]GG[dOrn]PHK[ΔZArg]K-{NH(CH2)4NH2})	1.06	8 (≈ 6.64 µM)	8 (≈ 6.64 µM)	
CC[C@H](NC(=O)[C@@H](NC(=O)[C@@H](N)CCCCN)[C@@H](O)CN)C(=O)NCC(=O)N[C@H](CCCN)C(=O)N1CCC[C@H]1C(=O)N[C@@H](Cc1cnc[nH]1)C(=O)N[C@@H](CCCCN)C(=O)N/C(=C\CCNC(=N)N)C(=O)N[C@@H](CCCCN)C(=O)NCCCCN (H-K[Dab(3S-OH)][Abu]G[dOrn]PHK[ΔZArg]K-{NH(CH2)4NH2})	0.73	4 (≈ 3.24 µM)	4 (≈ 3.24 µM)	
N=C(N)NCCC[C@H](NC(=O)[C@H](CCCCN)NC(=O)[C@H](Cc1cnc[nH]1)NC(=O)[C@@H]1CCCN1C(=O)[C@@H](CCCN)NC(=O)CNC(=O)[C@@H](NC(=O)[C@@H](NC(=O)[C@@H](N)CCCCN)[C@@H](O)CN)[C@@H](O)CN)C(=O)N[C@@H](CCCCN)C(=O)NCCCCN (H-K[Dab(3S-OH)][Dab(3S-OH)]G[dOrn]PHKRK-{NH(CH2)4NH2})	1.53	32 (≈ 25.3 µM)	8 (≈ 6.32 µM)	
N=C(N)NCC/C=C(\NC(=O)[C@H](CCCCN)NC(=O)[C@H](Cc1cnc[nH]1)NC(=O)[C@@H]1CCCN1C(=O)[C@@H](CCCN)NC(=O)CNC(=O)[C@H](CCN)NC(=O)[C@@H](NC(=O)[C@@H](N)CCCCN)[C@@H](O)CN)C(=O)N[C@@H](CCCCN)C(=O)NCCCCN (H-K[Dab(3S-OH)][Dab]G[dOrn]PHK[ΔZArg]K-{NH(CH2)4NH2})	1.1	4 (≈ 3.2 µM)	4 (≈ 3.2 µM)	
NCCCC[C@H](NC(=O)[C@H](Cc1cnc[nH]1)NC(=O)[C@@H]1CCCN1C(=O)[C@@H](CCCN)NC(=O)CNC(=O)[C@@H](NC(=O)[C@@H](NC(=O)[C@@H](N)CCCCN)[C@@H](O)CN)[C@@H](O)CN)C(=O)O	10	> 64	> 64	
O=C(N[C@H](CO)[C@H](O)c1ccc([N+](=O)[O-])cc1)C(Cl)Cl [CHLORAMPHENICOL]	7.74			

The next lines start with results.

IC50 (Escherichia coli [1]; Escherichia coli) [µM]	MIC (Escherichia coli [2]) [µg/mL]	MIC (Klebsiella pneumoniae) [µg/mL]	Compound	IC50 (Escherichia coli [1]) [µM]
> 40	> 64	> 64	C[C@@H](NC(=O)CNC(=O)[C@@H](NC(=O)[C@@H](NC(=O)[C@@H](N)CCCCN)[C@@H](O)CN)[C@@H](O)CN)C(=O)N1CCC[C@H]1C(=O)N[C@@H](Cc1cnc[nH]1)C(=O)N[C@@H](CCCCN)C(=O)N/C(=C\CCNC(=N)N)C(=O)N[C@@H](CCCCN)C(=O)NCCCCN	
1.85	16 (≈ 13.3 µM)	4 (≈ 3.31 µM)	C[C@H](NC(=O)[C@H](Cc1cnc[nH]1)NC(=O)[C@@H]1CCCN1C(=O)[C@@H](CCCN)NC(=O)CNC(=O)[C@@H](NC(=O)[C@@H](NC(=O)[C@@H](N)CCCCN)[C@@H](O)CN)[C@@H](O)CN)C(=O)N/C(=C\CCNC(=N)N)C(=O)N[C@@H](CCCCN)C(=O)NCCCCN	
9.6	> 64	> 64	NCCCC[C@H](N)C(=O)N[C@H](C(=O)N[C@H](C(=O)NCC(=O)N[C@H](CCCN)C(=O)N1CCC[C@H]1C(=O)N[C@@H](Cc1cnc[nH]1)C(=O)O)[C@@H](O)CN)[C@@H](O)CN	
0.99			CN[C@@H]1[C@H](O)[C@H](NC)[C@H]2O[C@@]3(O)C(=O)C[C@@H](C)O[C@H]3O[C@@H]2[C@H]1O [SPECTINOMYCIN]	
> 40	> 64	> 64	N=C(N)NCC/C=C(\NC(=O)[C@H](CCCCN)NC(=O)[C@H](Cc1cnc[nH]1)NC(=O)[C@@H]1CCCN1C(=O)[C@@H](CCCN)NC(=O)CNC(=O)[C@@H](NC(=O)[C@@H](N)[C@@H](O)CN)[C@@H](O)CN)C(=O)N[C@@H](CCCCN)C(=O)NCCCCN	
2.12			CC[C@H]1OC(=O)[C@H](C)[C@@H](O[C@H]2C[C@@](C)(OC)[C@@H](O)[C@H](C)O2)[C@H](C)[C@@H](O[C@@H]2O[C@H](C)C[C@H](N(C)C)[C@H]2O)[C@](C)(O)C[C@@H](C)C(=O)[C@H](C)[C@@H](O)[C@]1(C)O [ERYTHROMYCIN]	
2.4	> 64	64 (≈ 54.2 µM)	C[C@H](NC(=O)[C@H](CCCCN)NC(=O)[C@H](Cc1cnc[nH]1)NC(=O)[C@@H]1CCCN1C(=O)[C@@H](CCCN)NC(=O)CNC(=O)[C@@H](NC(=O)[C@@H](NC(=O)[C@@H](N)CCCCN)[C@@H](O)CN)[C@@H](O)CN)C(=O)N[C@@H](CCCCN)C(=O)NCCCCN (H-K[Dab(3S-OH)][Dab(3S-OH)]G[dOrn]PHKAK-{NH(CH2)4NH2})	
> 40	> 64	> 64	C[C@H](O)[C@H](NC(=O)[C@@H](N)CCCCN)C(=O)N[C@H](C(=O)NCC(=O)N[C@H](CCCN)C(=O)N1CCC[C@H]1C(=O)N[C@@H](Cc1cnc[nH]1)C(=O)N[C@@H](CCCCN)C(=O)N/C(=C\CCNC(=N)N)C(=O)N[C@@H](CCCCN)C(=O)NCCCCN)[C@@H](O)CN	
